Structures are written as SMILES. Counter-ions that a name gives are not always drawn.

The subject of data set [1] is Trypanosoma brucei. Briefly: Antitrypanosomal activity against Trypanosoma brucei 427. Type of data set: functional, organism-based.
In data set [2] the test system is L6. Nature of the data set: Cytotoxicity against rat L6 cells after 6 days by Alamar blue assay. The class given is cell-based. The note with it: L6, 144 h. Put shortly:
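Rat skeletal myoblast L6 cells seeded at 1 × 10^4 ml−1 in growth medium with a range of compound concentrations and held 6 days at 37 °C. Alamar Blue was then added and fluorescence read after a further 8 h. IC50 is the mean of triplicate experiments ± SEM.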
For orientation: The colour change of resazurin is a common sign of viable cells or microbes.

The subject of data set [3] is Trypanosoma brucei. Briefly: Trypanocidal activity against bloodstream form of Trypanosoma brucei 427 after 48 hrs. The class given is functional, organism-based. The note with it: Trypanosoma brucei, 427, 48 h.
Data set [4] can be described thus: Selectivity index, ratio of IC50 for rat L6 cells to IC50 for chloroquine-resistant Plasmodium falciparum K1. Type of data set: toxicity, cell-based. The note with it: read-out: Selectivity Index.
For data set [5], the system named is Plasmodium falciparum. Nature of the data set: Antiplasmodial activity against chloroquine-resistant Plasmodium falciparum K1. The class given is functional, organism-based. Put shortly:
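K1 parasites grown in human A+ erythrocytes in RPMI 1640 with A+ serum and D-glucose; predominantly early ring-stage cultures used. Twofold serial dilutions run in duplicate from DMSO stocks (final DMSO ≤0.5%), at 2.5% haematocrit and 1% parasitaemia. Incubation was 48 h at 37 °C under 93% N2/3% O2/4% CO2. Growth was read as lactate dehydrogenase activity (APAD/NBT, 550 nm), and IC50 was taken by linear regression.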

Data set [6] in a line: Selectivity index, ratio of IC50 for rat L6 cells to IC 50 for Trypanosoma brucei 427. Type of data set: toxicity, cell-based. The following applies: L6 cells versus Trypanosoma brucei 427, read-out: Selectivity Index.

As usually defined, the IC50 is the concentration needed to halve the response being measured. Read a high IC50 as a need for much substance. In data set [1], `CC(C)C1=CC2Cc3nc4ccccc4c(N)c3C(C1)C2` (centres undefined) came in with an IC50 of 300 nM.
Still for that read-out and setting: with `CC1=CC2Cc3nc4cc(Cl)ccc4c(N)c3C(C1)C2` (centres undefined) the figure was 300 nM.
`C=CCC1=CC2Cc3nc4ccccc4c(N)c3C(C1)C2` (centres undefined) displayed a concentration for half-maximal inhibition (IC50) in data set [1] of 300 nM.
As for `CCC1=C[C@@H]2Cc3nc4cc(Cl)ccc4c(N)c3[C@H](C1)C2` [HUPRINE X HYDROCHLORIDE], the IC50 in data set [1] came to 300 nM; in data set [2], 12500 nM; in data set [3] it was 840 nM.
A word on the IC90: it is the concentration needed for an effect of 90%. Low values mean greater potency, high ones weaker potency. Consider `Nc1c2c(nc3ccccc13)CC1C=C(c3ccccc3)CC2C1` (centres undefined), for which the selectivity ratio in data set [4] and in data set [6] was 2.1 throughout. For the same molecule, the values for the IC50 in data set [5], in data set [2] and in data set [3] were 7120 nM, 3510 nM and 1650 nM, respectively. The same molecule returned an IC90 in data set [3] of 4700 nM.
Consider `CC1=CC2Cc3nc4cccc(F)c4c(N)c3C(C1)C2` (centres undefined), for which, in data set [3], the IC50 worked out at 3710 nM and it took 15800 nM to reach the 90% level (IC90).

The values above are taken from ChEMBL document CHEMBL1681701, “Huprines as a new family of dual acting trypanocidal-antiplasmodial agents” (Bioorg Med Chem, 2011).
